Legend:
[1] = test system: CD133+/CXCR4+ (Dual Hi) HT-29 xenografts; assay: Dual Hi HT-29 xenograft after FUOX enrichment, IP G5C or FUOX; format: in vivo, NCr nude mice; conditions: G5C 100 mg/kg IP; FUOX IP weekly
Summary of the method: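 1 × 10⁵ FACS-sorted CD133⁺/CXCR4⁺ HT-29 cells were injected subcutaneously into NCr nude mice. Palpable tumors were enriched in vivo with 25 mg/kg 5-fluorouracil plus 2 mg/kg oxaliplatin IP weekly for 3 weeks. Mice were then randomized to vehicle, the same regimen continued, or test compound 100 mg/kg IP three times/week (14 doses). Tumors (n = 2/group) were dissociated into single cells and 1–3° spheroids (50–150 μm) counted in low-adhesion EGF/FGF stem cell medium.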

[2] = test system: pooled normal human plasma; assay: Human plasma clotting time; format: biochemical; conditions: ∼34 to ∼68 s
Summary of the method: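 APTT was run in a fibrometer by one-stage recalcification. Test compound was mixed with citrated pooled normal human plasma and prewarmed APTT reagent (ellagic acid). After 4 min at 37 °C, clotting was started with prewarmed 25 mM CaCl₂ and time to clot recorded. A quadratic trend line fitted to the data gave the concentration doubling clotting time.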

[3] = test system: HT-29 monolayer culture; assay: Cell proliferation; format: cell-based, human; conditions: MTT, 60-72 h
Summary of the method: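 HT-29 cells kept as monolayers in DMEM:F-12 with 10% FBS and 1% penicillin/streptomycin, passaged before 70% confluence. About 2.5 × 10³ cells/well were incubated overnight (37 °C, 5% CO₂), then exposed to test compound for 60–72 h. MTT (5 mg/mL stock in PBS) was added for 2–3 h and crystals dissolved in DMSO. A590 was read and growth expressed as percent of vehicle; ≥3 replicates.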

[4] = Preliminary half-life experiments; format: in vivo; conditions: data not shown
[5] = Mouse tail bleeding study; format: in vivo, wild-type ICR mice; conditions: IV; NSGMs 1–100 mg/kg, enoxaparin 224 μg/kg

- concentration required for 2-fold increase in APTT [2]: ~200 µM
- increase in half-life over G2.2 [4]: ~50%
SMILES: CC(C)CCC[C@@H](C)[C@H]1CC[C@H]2[C@@H]3CC=C4C[C@@H](OCCCCCOc5cc(-c6oc7cc(OS(=O)(=O)[O-])cc(OCCCOc8cc(OS(=O)(=O)[O-])cc9oc(-c%10ccc(OS(=O)(=O)[O-])c(OS(=O)(=O)[O-])c%10)c(OS(=O)(=O)[O-])c(=O)c89)c7c(=O)c6OS(=O)(=O)[O-])ccc5OS(=O)(=O)[O-])CC[C@]4(C)[C@H]3CC[C@]12C.[Na+].[Na+].[Na+].[Na+].[Na+].[Na+].[Na+] [G5C, Sodium 4-(5-(3-((2-(3-((5-(((8S,9S,10R,13R,14S,17R)-10,13-Dimethyl-17-((R)-6-methylheptan-2-yl)-2,3,4,7,8,9,10,11,12,13,14,15,16,17-tetradecahydro-1H-cyclopenta[a]phenanthren-3-yl)oxy)pentyl)oxy)-4-(sulfonatooxy)phenyl)-4-oxo-3,7-bis(sulfonatooxy)-4H-chromen-5-yl)oxy)propoxy)-4-oxo-3,7-bis(sulfonatooxy)-4H-chromen-2-yl)-1,2-phenylene Bis(sulfate)]
- ex vivo 3° spheroid growth from xenograft cells [1]: maintain inhibition
- cytotoxicity under monolayer conditions [3]: essentially benign toward monolayer cancer cell culture even at ∼400 μM
- blood loss, tail bleeding [5]: did not exhibit much tail bleeding phenotype
